Series [1] concerns the target Human immunodeficiency virus type 1 reverse transcriptase (Human immunodeficiency virus 1, UniProt Q72547). Description: Inhibition of wild type HIV1 reverse transcriptase.
Series [2] has as its target Human immunodeficiency virus type 1 reverse transcriptase (Human immunodeficiency virus 1, UniProt Q72547, K103N/Y181C). Description: Inhibition of HIV1 reverse transcriptase K103N/Y181C mutant.
Series [3] can be described thus: Selectivity index, ratio of CC50 for mock-infected human MT4 cells to EC50 for HIV1 3B infected in human MT4 cells. The class given is toxicity, cell-based. The conditions noted are these: mock-infected (CC50) and HIV-1 3B infected (EC50). The method in brief:
(§1)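 Selectivity index is CC₅₀/EC₅₀. Both values come from MTT assays run over 5 days in MT-4 cells, mock-infected or infected with HIV-1 IIIB or HIV-2 ROD at 100–300 CCID₅₀. Median OD of three wells.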

Series [4] can be described thus: Cytotoxicity against mock-infected human MT4 cells after 5 days by MTT assay. The class given is cell-based. The method in brief: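 Mock-infected MT-4 cells at 6 × 10⁵ cells/ml, with culture medium in place of virus, exposed to compound (stocks at 10× final concentration) for 5 days. Viability read by MTT, absorbance at 540 and 690 nm, median OD of three wells. CC₅₀ is the concentration reducing OD540 of the mock-infected control by 50%.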
In general terms: Tetrazolium assays rely on reduction of a dye to a coloured formazan, in cell work by metabolically active cells.

Series [5] deals with Human immunodeficiency virus 1. Briefly: Antiviral activity against HIV1 3B infected in human MT4 cells assessed as inhibition of virus-induced cytopathic effect after 5 days by MTT assay. The class given is functional, organism-based. As to conditions: Human immunodeficiency virus 1, 3B, MT4, 120 h. The method in brief: (§2)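 MT-4 cells, resuspended at 6 × 10⁵ cells/ml, infected with HIV-1 IIIB or HIV-2 ROD at 100–300 CCID₅₀. Test compound stocks were made at 10× final concentration. Read after 5 days as MTT reduction to formazan, absorbance at 540 and 690 nm. Median OD of three wells. EC₅₀ is the concentration giving 50% protection against virus-induced cytopathic effect.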
In general terms: Damage to the host cells serves as the signal in cytopathic effect assays.

Series [6] is described as follows: Selectivity index, ratio of CC50 for mock-infected human MT4 cells to EC50 for HIV2 ROD infected in human MT4 cells. The class given is toxicity, cell-based. As to conditions: read-out: Ratio CC50/EC50. The method in brief: as §1
The subject of series [7] is Human immunodeficiency virus 2. Description: Antiviral activity against HIV2 ROD infected in human MT4 cells assessed as inhibition of virus-induced cytopathic effect after 5 days by MTT assay. The class given is functional, organism-based. The conditions noted are these: Human immunodeficiency virus 2, ISOLATE ROD, MT4, 120 h. The method in brief: as §2

As for `Cc1ccc(-n2c(C)nnc2SCC(=O)Nc2ccccc2)cc1`, the EC50 (commonly the concentration that produces a half-maximal response) in series [1] was 2.05 µM.

`Cc1ccc(NC(=O)CSc2nnc(C)n2-c2ccccc2)c(Br)c1`: the EC50 in series [2] is 1.3 µM; in series [1], 0.1 µM.

As for `Cc1cc(C)c(-n2nnnc2SCC(=O)Nc2ccccc2Cl)c(C)c1`, in series [1], the IC50 (in general, the concentration that gives 50% inhibition) amounted to 0.005 µM.

Take `Cc1cccc(C)c1NC(=O)CSc1[se]nnc1-c1ccc(Cl)c(Cl)c1`: the selectivity ratio in series [3] and in series [6] was under 1 throughout. In series [4], it took 7 µM to reach half-maximal cytotoxicity (CC50 at 120 h). Besides, the 50% effective concentration (EC50) in series [5] and in series [7] was over 7 µM throughout.

As to `O=C(CSc1[se]nnc1-c1ccc(Cl)c(Cl)c1)Nc1ccccn1`, the selectivity ratio in series [3] and in series [6] was under 1 throughout. Also, the CC50 – broadly, the concentration giving 50% cytotoxicity – at 120 h in series [4] turned out to be 31.4 µM. The EC50 in series [5] and in series [7] was over 31.4 µM throughout.

As to `O=C(CSc1[se]nnc1-c1ccc(Cl)c(Cl)c1)Nc1ccccc1F`, the selectivity ratio in series [3] and in series [6] was under 1 each time. The CC50 at 120 h in series [4] worked out at 26.9 µM. The EC50 in series [5] and in series [7] was over 26.9 µM in each case.

Turning to `COC(=O)c1ccsc1NC(=O)CSc1[se]nnc1-c1ccc(Cl)c(Cl)c1`, the selectivity ratio in series [3] and in series [6] was under 1 in each case. The CC50 at 120 h in series [4] was 22 µM. Besides, the EC50 in series [5] and in series [7] was over 22 µM throughout.

In the case of `O=C(CSc1[se]nnc1-c1ccc(Cl)c(Cl)c1)Nc1nccs1`, the selectivity ratio in series [3] and in series [6] was under 1 in each case. This compound came in with a CC50 at 120 h in series [4] of 8.68 µM. For the same compound, the EC50 in series [5] and in series [7] was over 8.68 µM each time.

Compound `Cc1ccc(NC(=O)CSc2[se]nnc2-c2ccc(Cl)c(Cl)c2)c(Br)c1` displayed a CC50 at 120 h in series [4] of 22.9 µM. Moreover, the EC50 in series [5] is at least 8.71 µM; in series [7], over 22.9 µM. Further, the selectivity ratio in series [6] is under 1.

For the compound `O=C(CSc1[se]nnc1-c1ccc(Cl)c(Cl)c1)Nc1ccccc1Cl`, the selectivity ratio in series [3] and in series [6] was under 1 each time. The CC50 at 120 h in series [4] is 23.4 µM. For the same compound, the EC50 in series [5] and in series [7] was over 23.4 µM throughout.

As to `Cc1ccc(NC(=O)CSc2[se]nnc2-c2ccc(Cl)c(Cl)c2)cc1`, the selectivity ratio was 2 in series [3] and under 1 in series [6]. The compound also had a CC50 at 120 h in series [4] of 13.3 µM. In addition, the EC50 in series [5] is 6.65 µM; in series [7], over 13.3 µM.

Take `O=C(CSc1[se]nnc1-c1ccc(Cl)c(Cl)c1)Nc1ccccc1`: the selectivity ratio was 63 in series [3] and under 1 in series [6]. The same compound came in with a CC50 at 120 h in series [4] of 19 µM. The values for the EC50 in series [5] and in series [7] were at least 6.07 µM and over 19 µM, respectively.

Take `Cc1cccc(NC(=O)CSc2[se]nnc2-c2ccc(Cl)c(Cl)c2)c1C`: the selectivity ratio in series [3] and in series [6] was under 1 throughout. The CC50 at 120 h in series [4] is 12.8 µM. Also, the EC50 in series [5] and in series [7] was over 12.8 µM in each case.

Regarding `O=C(CSc1[se]nnc1-c1ccc(Cl)c(Cl)c1)Nc1cccnc1Cl`, the selectivity ratio in series [3] and in series [6] was under 1 throughout. This compound displayed a CC50 at 120 h in series [4] of 24.8 µM. For the same compound, the concentration giving a half-maximal response (EC50) in series [5] and in series [7] was over 24.8 µM in each case.

In the case of `O=C(CSc1[se]nnc1-c1ccc(Cl)c(Cl)c1)Nc1ccc(Cl)cc1`, the selectivity ratio was 3 in series [3] and under 1 in series [6]. In series [4], this compound showed a CC50 at 120 h of 16.8 µM. Further, the values for the EC50 in series [5] and in series [7] were 5.59 µM and over 16.8 µM, respectively.

`Cc1ccccc1NC(=O)CSc1[se]nnc1-c1ccc(Cl)c(Cl)c1`: the selectivity ratio in series [3] is 4; in series [6] it was under 1. For the same compound, in series [4], the CC50 at 120 h was found to be 22.3 µM. For the same compound, the EC50 in series [5] is 5.56 µM; in series [7], over 22.3 µM.

In the case of `Cc1ccc2sc(NC(=O)CSc3[se]nnc3-c3ccc(Cl)c(Cl)c3)nc2c1`, the selectivity ratio in series [3] and in series [6] was under 1 in each case. Moreover, in series [4], the CC50 at 120 h came to 10.2 µM. Moreover, the EC50 in series [5] and in series [7] was over 10.2 µM throughout.

On to `Cc1ccc(NC(=O)CSc2[se]nnc2-c2ccc(Cl)c(Cl)c2)c([N+](=O)[O-])c1`, for which the selectivity ratio in series [3] is 5; in series [6], under 1. In series [4], this compound showed a CC50 at 120 h of 26.3 µM. The concentration giving a half-maximal response (EC50) was 5.42 µM in series [5] and over 26.3 µM in series [7].

With `O=C(CSc1[se]nnc1-c1ccc(Cl)c(Cl)c1)Nc1ccccc1Br`, the selectivity ratio in series [3] and in series [6] was under 1 throughout. This compound also showed a CC50 at 120 h in series [4] of 23.6 µM. The EC50 in series [5] and in series [7] was over 23.6 µM in each case.

With `CC(=O)c1ccc(NC(=O)CSc2[se]nnc2-c2ccc(Cl)c(Cl)c2)c(Br)c1`, the selectivity ratio in series [3] is 8; in series [6], under 1. In addition, the CC50 at 120 h in series [4] was found to be 18.9 µM. Also, the EC50 in series [5] is 2.45 µM; in series [7] it was over 18.9 µM.

For `O=C(CSc1[se]nnc1-c1ccc(Cl)c(Cl)c1)Nc1ccccc1[N+](=O)[O-]`, the CC50 at 120 h in series [4] turned out to be 26.6 µM. The EC50 in series [5] is at least 6.84 µM; in series [7], over 26.6 µM. Besides, the selectivity ratio in series [6] was under 1.

These data come from ChEMBL document CHEMBL1152518, “1,2,3-Selenadiazole thioacetanilides: synthesis and anti-HIV activity evaluation” (Bioorg Med Chem, 2009).
